Active and inactive are the calls of the source. The rule behind the calls is not given here.
Assays:
Plasmodium falciparum [1] = assay: Antiplasmodial activity against multi-drug resistant Plasmodium falciparum K1 infected in human erythrocytes assessed as parasite growth inhibition after 72 hrs by SYBR Green I dye-based fluorescence assay; format: functional, organism-based
HepG2 = assay: (§1) Cytotoxicity against human HepG2 cells assessed as cell viability after 72 hrs by MTT assay; format: cell-based; details: hepg2, 72 h
Method in brief: (§2)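 Cells were kept in RPMI with 10% FBS. 5×10^3 cells/well were settled 24 h, then exposed to compound from DMSO (final <0.5%): CHO for 24 h, HepG2 for 72 h, in duplicate. Wells were checked for precipitate. MTT was added for 2 h at 37 °C, formazan dissolved in DMSO, and A570 read (630 nm reference). Viability is % of untreated cells; CC50 from non-linear regression, mean of three experiments.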

[2] = as §1; format: cell-based; details: HepG2 cells; method in brief: as §2
[3] = Selectivity index, ratio of CC50 for human HepG2 cells to IC50 for multi-drug resistant Plasmodium falciparum K1 infected in human erythrocytes
Salmonella typhimurium [4] = assay: Mutagenicity in Salmonella typhimurium TA97A at 2.5 mM after 1 hr by Ames test in absence of S9 fraction; format: toxicity, organism-based; details: salmonella enterica subsp. enterica serovar typhimurium, 2500 µM
Method in brief: (§3)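 Tester strains were grown overnight in nutrient broth. 0.1 mL culture was incubated 1 h at 37 °C with shaking with compound (2.5–25 mM DMSO solutions), with or without 4% S9 mix. Top agar was added and the mix plated on Vogel-Bonner agar. Revertants were counted after 48 h at 37 °C in the dark. A twofold rise over spontaneous revertants counts as mutagenic.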

Salmonella typhimurium [5] = assay: Mutagenicity in Salmonella typhimurium TA100 at 2.5 mM after 1 hr by Ames test in absence of S9 fraction; format: toxicity, organism-based; details: salmonella enterica subsp. enterica serovar typhimurium, 2500 µM; method in brief: as §3
[6] = Genotoxicity in DNA (unknown origin) incubated for 24 hrs in dark condition by methyl green displacement assay
Method in brief: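 DNA-methyl green (4 mg in 20 mL 0.05 M Tris-HCl pH 7.5 with 7.5 mmol/L MgSO4) was shaken 24 h at 37 °C. It was then added to compound from DMSO (final <0.5%). A630 was read, and read again after 24 h at room temperature in the dark. DC50 is the concentration displacing 50% of methyl green.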

Plasmodium yoelii = assay: Antiplasmodial activity against liver stage of Plasmodium yoelii 17X NL sporozoites infected in human HepG2 cells expressing CD81 after 48 hrs by DAPI staining-based immunofluorescence analysis; format: functional, organism-based; details: HepG2, 48 h
Method in brief: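 HepG2/CD81 cells were grown in D-MEM with 10% FBS. 25×10^3 cells/well went on collagen-coated wells; after 24 h they received compound and 5000 P. yoelii sporozoites together, then were spun 900 × g for 10 min at 4 °C. Treatment was renewed at 3 h and 24 h. At 48 h cells were methanol-fixed, stained with anti-HSP70 immunofluorescence, and parasites counted by microscopy. IC50 is 50% fewer parasites than in 0.5% DMSO controls.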

[7] = Cytotoxicity against human HepG2 cells expressing CD81 assessed as cell viability after 72 hrs by CellTiter-glo assay; format: cell-based
[8] = Selectivity index, ratio of CC50 for human HepG2 cells expressing CD81 to IC50 for liver stage of Plasmodium yoelii 17X NL sporozoites infected in human HepG2 cells expressing CD81; format: functional
Plasmodium falciparum [9] = assay: Antiplasmodial activity against multi-drug resistant Plasmodium falciparum K1 infected in human erythrocytes assessed as depolarization of mitochondrial membrane at IC50 after 20 mins by flow cytometric analysis; format: functional, organism-based
[10] = Inhibition of Plasmodium falciparum DHFR after 48 hrs
Method in brief: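 Recombinant S. cerevisiae whose own DHFR is replaced by the P. falciparum DHFR domain was used. 1×10^4 cells were grown in YEPD with compound from DMSO (final <0.5%) at 30 °C for 48 h, in duplicate. Growth was read as A660. IC50 (50% growth inhibition) came from non-linear regression.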

Plasmodium falciparum [11] = assay: Antiplasmodial activity against multi-drug resistant Plasmodium falciparum K1 infected in human erythrocytes assessed as parasite growth inhibition after 72 hrs by SYBR Green I dye-based fluorescence assay in presence of ascorbic acid; format: functional, organism-based; details: K1, 72 h
Method in brief: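 Same SYBR Green I 72 h growth assay on the K1 strain (2% haematocrit, 1% parasitaemia, 37 °C, 6% CO2/14% O2/80% N2, DMSO <0.5%), with 800 µM ascorbic acid in the medium as radical trap. Duplicates; artesunate as positive control; IC50 derived.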

[12] = Plasmodium falciparum, K1, 72 h, read-out: IC50

SMILES | IC50 (Plasmodium falciparum [1]; [12]) | CC50 at 72 h [2] | other results
CCCCN(CCCC)c1nc2cc(-c3ccc(C)cc3)sc2c(=O)[nH]1 |  |  | IC50 (Plasmodium falciparum [1]): ND(Insoluble); CC50 (HepG2): ND(Insoluble)
Cc1ccc(-c2cc3nc(NC(C)c4ccccc4)[nH]c(=O)c3s2)cc1 (configuration not stated) | > 5 µM | 9.2 µM | 
CCCCCCC(C)Nc1nc2cc(-c3ccc(C)cc3)sc2c(=O)[nH]1 (configuration not stated) | > 5 µM | 19.4 µM | 
CC(C)Nc1nc2c(-c3ccc(Br)cc3)csc2c(=O)[nH]1 | > 5 µM | 6.5 µM | 
C[C@H]1c2cccc(O)c2C(=O)C2=C(O)[C@]3(O)C(=O)C(C(N)=O)=C(O)[C@@H](N(C)C)[C@@H]3[C@@H](O)[C@@H]21.O [DOXYCYCLINE] |  |  | Ratio CC50/IC50 [3]: 4
CCCCCCCNc1nc2cc(-c3ccc(C)cc3)sc2c(=O)[nH]1 | > 5 µM | 6.8 µM | 
[N-]=[N+]=[N-].[Na+] [SODIUM AZIDE] |  |  | Activity (Salmonella typhimurium [4]): Toxic; Activity (Salmonella typhimurium [5]): Toxic
COc1cccc2c1C(=O)c1c(O)c3c(c(O)c1C2=O)C[C@@](O)(C(C)=O)C[C@@H]3O[C@H]1C[C@H](N)[C@H](O)[C@H](C)O1 [DAUNORUBICIN] |  |  | DC50 [6]: 1000 nM
Cc1ccc(-c2ccc3nc(NC(C)(C)C)[nH]c(=O)c3c2)cc1.Cl | > 5 µM | 0.49 µM | Ratio CC50/IC50 [3]: <10.2
COc1cc(NC(C)CCCN)c2ncccc2c1 (configuration not stated) [PRIMAQUINE] |  |  | IC50 (Plasmodium yoelii): 1160 nM; CC50 at 72 h [7]: 6.1 µM; Ratio CC50/IC50 [8]: 5.3
CCCCN(C)c1nc2cc(-c3ccc(C)cc3)sc2c(=O)[nH]1 | > 5 µM | 3 µM | 
COc1ccc(-c2cc3nc(NC(C)C)[nH]c(=O)c3s2)cc1 | 0.5 µM | 27.1 µM | Ratio CC50/IC50 [3]: 136
CCCCCN(CCCCC)c1nc2cc(-c3ccc(C)cc3)sc2c(=O)[nH]1 |  |  | IC50 (Plasmodium falciparum [1]): ND(Insoluble); CC50 (HepG2): ND(Insoluble)
CCCN(CCC)c1nc2cc(-c3ccc(C)cc3)sc2c(=O)[nH]1 |  |  | IC50 (Plasmodium falciparum [1]): ND(Insoluble); CC50 (HepG2): ND(Insoluble)
Cc1ccc(-c2cc3nc(NC(C)C)[nH]c(=O)c3s2)cc1 |  |  | Activity (Plasmodium falciparum [9]): inactive
CCC(CC)Nc1nc2cc(-c3ccc(C)cc3)sc2c(=O)[nH]1 | > 5 µM | 101 µM | 
CCCCCNc1nc2cc(-c3ccc(C)cc3)sc2c(=O)[nH]1 | > 5 µM | 4.2 µM | 
CC(C)(C)Nc1nc2ccsc2c(=O)[nH]1 | > 5 µM | 8.4 µM | 
Cc1ccc(-c2cc3nc(NCc4ccccc4Cl)[nH]c(=O)c3s2)cc1 | > 5 µM | 32.6 µM | 
Cc1cccc(-c2cc3nc(NC(C)(C)C)[nH]c(=O)c3s2)c1 | 3.6 µM | 14.1 µM | Ratio CC50/IC50 [3]: 3
CC(C)Nc1nc2cc(-c3ccc(Cl)cc3)sc2c(=O)[nH]1 | 0.6 µM | > 15.6 µM | Ratio CC50/IC50 [3]: >26
CCc1nc(N)nc(N)c1-c1ccc(Cl)cc1 [PYRIMETHAMINE] |  |  | IC50 [10]: 2.8 µM
CCCCNc1nc2cc(-c3ccc(C)cc3)sc2c(=O)[nH]1 | > 5 µM | 6 µM | 
Cc1ccc(-c2ccc3c(=O)[nH]c(NC(C)(C)C)nc3c2)cc1 | > 5 µM | 0.98 µM | Ratio CC50/IC50 [3]: <5.1

SMILES | IC50 (Plasmodium falciparum [1]; [12]) | CC50 at 72 h [2] | other results
CC(C)Nc1nc2ccsc2c(=O)[nH]1 | > 5 µM | 23.9 µM | 
CCCNc1nc2cc(-c3ccc(C)cc3)sc2c(=O)[nH]1 | > 5 µM | > 62.5 µM | 
Cc1ccc(-c2csc3c(=O)[nH]c(NC(C)C)nc23)cc1 | 2.7 µM | 8.8 µM | Ratio CC50/IC50 [3]: 3
O=C1C(O)=C([C@H]2CC[C@H](c3ccc(Cl)cc3)CC2)C(=O)c2ccccc21 [ATOVAQUONE] |  | > 15.6 µM | IC50 (Plasmodium yoelii): 9 nM; CC50 at 72 h [7]: 9.5 µM
CC(C)Nc1nc2c(-c3ccc(F)cc3)csc2c(=O)[nH]1 | > 5 µM | > 15.6 µM | 
Cc1ccc(-c2cc3nc(N)[nH]c(=O)c3s2)cc1 |  |  | IC50 (Plasmodium falciparum [1]): ND(Insoluble); CC50 (HepG2): ND(Insoluble)
CC(C)(C)Nc1nc2cc(-c3ccc(F)cc3)sc2c(=O)[nH]1 | > 5 µM | 5.1 µM | 
Cc1ccc(-c2cc3nc(NCC(C)C)[nH]c(=O)c3s2)cc1 | > 5 µM | 21.6 µM | 
CCN(CC)c1nc2cc(-c3ccc(C)cc3)sc2c(=O)[nH]1 |  |  | IC50 (Plasmodium falciparum [1]): ND(Insoluble); CC50 (HepG2): ND(Insoluble)
CC(C)(C)Nc1nc2c(-c3ccc(F)cc3)csc2c(=O)[nH]1 | > 5 µM | 2.3 µM | 
C[C@@H]1CC[C@H]2[C@@H](C)C(=O)O[C@@H]3O[C@@]4(C)CC[C@@H]1[C@]32OO4 [ARTEMISININ] |  |  | IC50 (Plasmodium yoelii): > 10000 nM; CC50 at 72 h [7]: > 10 µM
CC(C)(C)Nc1nc2cc(-c3ccccc3)sc2c(=O)[nH]1 | 1 µM | 12.5 µM | Ratio CC50/IC50 [3]: 10
Cc1ccccc1-c1cc2nc(NC(C)(C)C)[nH]c(=O)c2s1 | 1.7 µM | 4 µM | Ratio CC50/IC50 [3]: 2
CC1(C)N=C(N)N=C(N)N1c1ccc(Cl)cc1 [CYCLOGUANIL] |  |  | IC50 [10]: 5 µM
CCCCCCNc1nc2cc(-c3ccc(C)cc3)sc2c(=O)[nH]1 | > 5 µM | 10.6 µM | 
COc1ccc(-c2csc3c(=O)[nH]c(NC(C)C)nc23)cc1 | > 5 µM | 27.8 µM | 
COc1ccc(-c2cc3nc(NC(C)(C)C)[nH]c(=O)c3s2)cc1 | > 5 µM | 32.3 µM | 
CC(C)(C)Nc1nc2cc(-c3ccc(Br)cc3)sc2c(=O)[nH]1 | > 5 µM | 1.4 µM | 
CC(C)Nc1nc2cc(-c3ccc(Br)cc3)sc2c(=O)[nH]1 | 1.7 µM | 13.4 µM | Ratio CC50/IC50 [3]: 9
C[C@H]1[C@H](OC(=O)CCC(=O)O)O[C@@H]2O[C@@]3(C)CC[C@H]4[C@H](C)CC[C@@H]1[C@@]24OO3 [ARTESUNATE] |  |  | IC50 (Plasmodium falciparum [11]): 700 nM
CC(C)Nc1nc2c(-c3ccc(Cl)cc3)csc2c(=O)[nH]1 | > 5 µM | 7.1 µM | 
Cc1ccc(-c2csc3c(=O)[nH]c(NC(C)(C)C)nc23)cc1 | > 5 µM | 1.4 µM | 
CCN(CCCl)CCCNc1c2ccc(Cl)cc2nc2ccc(OC)cc12 |  |  | Activity (Salmonella typhimurium [4]): Toxic; Activity (Salmonella typhimurium [5]): Toxic
CC(C)Nc1nc2cc(-c3ccc(F)cc3)sc2c(=O)[nH]1 | 0.5 µM | > 25 µM | Ratio CC50/IC50 [3]: >66

— ChEMBL document CHEMBL3414541, “Discovery of new thienopyrimidinone derivatives displaying antimalarial properties toward both erythrocytic and hepatic stages of Plasmodium” (Eur J Med Chem, 2015)
